Source: ChEMBL document CHEMBL2429830, “Antimycobacterial labdane diterpenes from Leucas stelligera” (J Nat Prod, 2013)
Converted amounts (≈) assume the structure as drawn. The source made the active and inactive calls. The calls are words filed in the database; no cut-off is given here.

Tests used:
[1] = tested on: Mycobacterium tuberculosis; test: Antimycobacterial activity against Mycobacterium tuberculosis H37Ra assessed as inhibition of cell viability at 100 ug/mL measured on day 8 by XTT assay in presence of menadione; type: functional, organism-based
Method in brief: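 M. tuberculosis H37Ra (ATCC 25177) grown aerobically to log phase in M. pheli medium at 37 °C, 150 rpm, then sonicated 2 min. About 10^5 cells/mL, 250 μL per well, exposed to DMSO-dissolved samples at 100 μg/mL and incubated at 37 °C in a CO2 incubator. Day 8 read-out: OD470 blank, XTT 200 μM for 20 min, menadione 60 μM for 40 min, then OD470.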

THP-1 [2] = test: Cytotoxicity against human THP1 cells assessed as growth inhibition at 100 ug/mL after 72 hrs by MTT assay relative to control; type: functional; conditions: THP-1, 72 h, read-out: GI
Method in brief: (§1)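 Viability by MTT (1 h, 37 °C), formazan taken up in 2-propanol 4 h, absorbance 490 nm against cell-free blank. Medium with matching DMSO served as 100% growth.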

[3] = tested on: Mycobacterium tuberculosis; test: Antimycobacterial activity against Mycobacterium tuberculosis H37Ra assessed as inhibition of cell viability measured on day 8 by XTT assay in presence of menadione; type: functional, organism-based; conditions: 192 h
Method in brief: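 H37Ra log-phase culture grown in M. pheli medium at 37 °C, sonicated, then seeded at about 10^5 cells/mL. Serial dilutions of DMSO-dissolved samples were tested, with isoniazid as positive control, at 37 °C in a CO2 incubator for 8 days. Viability was read by XTT (200 μM, 20 min) then menadione (60 μM, 40 min), OD470. IC50 and IC90 came from dose-response curves.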

HepG2 [4] = test: Cytotoxicity against human HepG2 cells assessed as growth inhibition at 100 ug/mL after 120 hrs by MTT assay relative to control; type: functional; conditions: HepG2, 120 h, read-out: GI
Method in brief: (§2)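 MTT (10 μL of 5 mg/mL) added for 1 h at 37 °C. Formazan dissolved in 2-propanol for 4 h, read at 490 nm against cell-free blank. DMSO-carrier wells taken as 100% growth.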

HepG2 [5] = test: Cytotoxicity against human HepG2 cells assessed as growth inhibition at IC90 after 120 hrs by MTT assay relative to control; type: functional; method in brief: as §2
THP-1 [6] = test: Cytotoxicity against human THP1 cells assessed as growth inhibition at IC90 after 72 hrs by MTT assay relative to control; type: functional; method in brief: as §1
MCF7 [7] = test: Cytotoxicity against human MCF7 cells assessed as growth inhibition at 100 ug/mL after 192 hrs by MTT assay relative to control; type: functional; conditions: MCF7, 192 h, read-out: GI
Method in brief: (§3)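 MCF-7 cells at ~10^5 cells/mL, 24 h adherence at 37 °C. MTT read-out: 1 h with MTT at 37 °C, then 2-propanol solubilization for 4 h, OD 490 nm versus cell-free wells. Growth expressed relative to DMSO-only controls (100%).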

MCF7 [8] = test: Cytotoxicity against human MCF7 cells assessed as growth inhibition at IC90 after 192 hrs by MTT assay relative to control; type: functional; method in brief: as §3
Escherichia coli [9] = test: Antibacterial activity against Escherichia coli DH5[alpha] assessed as growth inhibition at IC90 after 6 hrs relative to control; type: functional
[10] = tested on: Mycolicibacterium smegmatis; test: Antimycobacterial activity against Mycobacterium smegmatis MC2 155 assessed as inhibition of cell viability at IC90 measured on day 3 by XTT assay in presence of menadione relative to control; type: functional, str. MC2 155
HepG2 [11] = test: Cytotoxicity against human HepG2 cells assessed as growth inhibition after 120 hrs by MTT assay; type: functional; conditions: HepG2, 120 h; method in brief: as §2
THP-1 [12] = test: Cytotoxicity against human THP1 cells assessed as growth inhibition after 72 hrs by MTT assay; type: functional; conditions: THP-1, 72 h; method in brief: as §1
MCF7 [13] = test: Cytotoxicity against human MCF7 cells assessed as growth inhibition after 192 hrs by MTT assay; type: functional; conditions: MCF7, 192 h
Method in brief: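 MCF-7 cells at ~10^5 cells/mL, 24 h adherence at 37 °C. […] MTT read-out: 1 h with MTT at 37 °C, then 2-propanol solubilization for 4 h, OD 490 nm versus cell-free wells. Growth expressed relative to DMSO-only controls (100%).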

Escherichia coli [14] = test: Antibacterial activity against Escherichia coli DH5[alpha] assessed as growth inhibition after 6 hrs; type: functional
[15] = tested on: Mycolicibacterium smegmatis; test: Antimycobacterial activity against Mycobacterium smegmatis MC2 155 assessed as inhibition of cell viability measured on day 3 by XTT assay in presence of menadione; type: functional; conditions: str. MC2 155, 72 h
Method in brief: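 M. smegmatis mc2 155 in microplate wells; on day 3, OD470 read as blank, then XTT (200 μM) added, shaken 1 min and held 20 min at 37 °C. Menadione (60 μM) was then added, mixed 1 min and held another 20 min at 37 °C before the final OD470 reading.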

Question: For `COc1cc(O)c2c(=O)cc(-c3ccc(O)c(OC)c3)oc2c1`, which inhibition [1] is on record?
Answer: The inhibition was “inactive”.

Question: Which inhibition of growth at 100 µg/mL (THP-1 [2]) does the source give for `C=C[C@](C)(O)CC[C@@H]1[C@@]2(C)CCCC(C)(C)[C@H]2CC[C@@]1(C)O` here?
Answer: The inhibition of growth at 100 µg/mL was 96.4%.

Question: What about the IC50 [3] of the same compound?
Answer: The IC50 was 5.95 µg/mL.

Question: Which inhibition of growth at 100 µg/mL (HepG2 [4]) does the source give for `C[C@@H]1CC[C@H]2C(C)(C)CCC[C@]2(C)[C@@]12CC[C@]1(CO[C@H](O)C1)O2` here?
Answer: Its inhibition of growth at 100 µg/mL is 14.4%.

Question: And the “growth inhibition (GI)” value (HepG2 [5])?
Answer: The value was 6.92%.

Question: What about the inhibition of growth at 100 µg/mL (THP-1 [2]) of the same compound?
Answer: Its inhibition of growth at 100 µg/mL is 21.7%.

Question: What about the “growth inhibition (GI)” value (THP-1 [6]) of the same compound?
Answer: Its value is 8.18%.

Question: What about the inhibition of growth at 100 µg/mL (MCF7 [7]) of the same compound?
Answer: The inhibition of growth at 100 µg/mL was 42.4%.

Question: What about the “growth inhibition (GI)” value (MCF7 [8]) of the same compound?
Answer: Its value is 28.98%.

Question: What about the “growth inhibition (GI)” value (Escherichia coli [9]) of the same compound?
Answer: The value was 23.15%.

Question: What about the “inhibition (INH)” value [10] of the same compound?
Answer: Its value is 47.83%.

Question: What about the IC50 [3] of the same compound?
Answer: Its IC50 is 5.55 µg/mL.

Question: And the IC90 [3]?
Answer: The IC90 was 14.9 µg/mL.

Question: `CC(=O)O[C@H]1C(=O)[C@@]2(C)[C@H]([C@H](OC(=O)c3ccccc3)[C@]3(O)C[C@H](OC(=O)[C@H](O)[C@@H](NC(=O)c4ccccc4)c4ccccc4)C(C)=C1C3(C)C)[C@]1(OC(C)=O)CO[C@@H]1C[C@@H]2O` [PACLITAXEL] was tested. Which IC90 (HepG2 [11]) did it give?
Answer: Its IC90 is 78.9 µg/mL (≈ 92.4 µM).

Question: And the inhibition of growth at 100 µg/mL (HepG2 [4])?
Answer: Its inhibition of growth at 100 µg/mL is 87.9%.

Question: What about the IC90 (THP-1 [12]) of the same compound?
Answer: Its IC90 is 98.6 µg/mL (≈ 115 µM).

Question: What about the inhibition of growth at 100 µg/mL (THP-1 [2]) of the same compound?
Answer: Its inhibition of growth at 100 µg/mL is 82.5%.

Question: What about the IC90 (MCF7 [13]) of the same compound?
Answer: The IC90 was 107 µg/mL (≈ 125 µM).

Question: What about the inhibition of growth at 100 µg/mL (MCF7 [7]) of the same compound?
Answer: Its inhibition of growth at 100 µg/mL is 86.7%.

Question: What does the source list for `C[C@@H]1CC[C@H]2C(C)(C)CCC[C@]2(C)[C@@]1(O)CC/C(=C/CO)CO`?
Answer: inhibition of growth at 100 µg/mL (HepG2 [4]): 21.5%; growth inhibition (GI) (HepG2 [5]): 21.48%; inhibition of growth at 100 µg/mL (THP-1 [2]): 9.07%; growth inhibition (GI) (THP-1 [6]): 9.07%; inhibition of growth at 100 µg/mL (MCF7 [7]): 3.54%; growth inhibition (GI) (MCF7 [8]): 3.54%; growth inhibition (GI) (Escherichia coli [9]): 11.47%; inhibition (INH) [10]: 30.57%; IC50 [3]: 9.8 µg/mL

Question: Which IC90 (Escherichia coli [14]) does the source give for `CO[C@H]1/C=C/O[C@@]2(C)Oc3c(C)c(O)c4c(O)c(c(/C=N/N5CCN(C)CC5)c(O)c4c3C2=O)NC(=O)/C(C)=C\C=C\[C@H](C)[C@H](O)[C@@H](C)[C@@H](O)[C@@H](C)[C@H](OC(C)=O)[C@@H]1C` [RIFAMPIN] here?
Answer: The IC90 was 0.5 µg/mL (≈ 0.608 µM).

Question: And the IC90 [15]?
Answer: The IC90 was 0.2 µg/mL.

Question: Which IC90 [3] does the source give for `NNC(=O)c1ccncc1` [ISONIAZID] here?
Answer: The IC90 was 0.055 µg/mL.
